Test results reported in article PMC12086512 (Protein Science : A Publication of the Protein Society, 2025).

Tests used:
[1] = test system: His‐p67C (p67 residues 572–651); assay: ELISA, binding to immobilized p67C; set-up: species or system Theileria parva; details: 50 nM antibody
Method in brief: (§1)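 Proteins coated overnight at 4°C in PBS: full-length C-His p67 (Expi293, Ni-NTA), p67 fragments (E. coli BL21(DE3), GST/6xHis fusion, glutathione resin, TEV cleavage where needed), ubiquitin or BSA. Fab detected with HRP anti-FLAG, IgG with HRP anti-Fc. Eight washes with PBS/0.25% Tween 20 between steps. TMB 2 min, stopped with 1.0 M phosphoric acid, A450 read.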

[2] = test system: ubiquitin; assay: ELISA, negative control protein ubiquitin; assay type: binding; details: serial dilutions of Fab
Method in brief: as §1

[3] = test system: bovine serum albumin; assay: ELISA, negative control protein BSA; assay type: binding; details: serial dilutions of Fab
Method in brief: as §1

[4] = test system: full‐length p67; assay: ELISA, binding to full-length p67; set-up: species or system Theileria parva; details: 50 nM antibody
Method in brief: as §1

[5] = test system: p67^1 (residues 572–612); assay: ELISA, binding to p67^1; set-up: species or system Theileria parva; details: 50 nM antibody
Method in brief: as §1

[6] = test system: T. parva sporozoites; assay: In vitro sporozoite neutralization assay with bovine PBMCs; assay type: cell-based, Theileria parva; details: exact values not determined due to incomplete fitting

B1: Fab B11: phage-derived synthetic human Fab binding p67C, neutralizes T. parva sporozoites (antibody, V domains shown)
VH: EVQLVESGGGLVQPGGSLRLSCAASGFNISSSSIHWVRQAPGKGLEWVASISPYYSSTSYADSVKGRFTISADTSKNTAYLQMNSLRAEDTAVYYCARGPGYAMDYWGQGTLVTVSS
VL: DIQMTQSPSSLSASVGDRVTITCRASQSVSSAVAWYQQKPGKAPKLLIYSASSLYSGVPSRFSGSRSGTDFTLTISSLQPEDFATYYCQQYYYAPITFGQGTKVEIK
Question: With B1 as the molecule, how does the “Binding to p67C” value [1] read?
Answer: The value was “bound”.

Question: And the “Binding to control protein ubiquitin” value [2]?
Answer: Its value is “no detectable binding”.

Question: What about the “Binding to control protein bovine serum albumin” value [3] of the same molecule?
Answer: The value was “no detectable binding”.

Question: What about the “Binding to full-length p67” value [4] of the same molecule?
Answer: The value was “bound”.

Question: What about the “Binding to p67^1” value [5] of the same molecule?
Answer: Its value is “bound”.

Question: And the “Fold less neutralizing potency than IgGs B11 and 21.4” value [6]?
Answer: Its value is “roughly 10 fold”.
